Active and inactive are the calls of the source. The rule behind the calls is not given here.
Columns and labels:
[1] = Antioxidant activity assessed as galvinoxyl radical scavenging activity in ethyl acetate by UV-visible spectroscopy; assay type: functional
Procedure, shortened: (§1)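 The rate constant k (M−1 s−1) came from the slope of pseudo-first-order kobs against compound concentration. Some rates were instead taken from second-order kinetics at a 1/1 compound/GO• ratio. Values are mean±SD of three determinations.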

[2] = Antioxidant activity assessed as galvinoxyl radical scavenging activity in methanol by UV-visible spectroscopy; assay type: functional; procedure, shortened: as §1
HepG2 = experiment: Growth inhibition of human HepG2 cells after 72 hrs by sulforhodamine B assay; assay type: functional, cell-based; settings: HepG2, 72 h
[3] = Stability in PBS at pH 7.4 by UV-visible spectroscopy in presence of HSA; assay type: physicochemical; settings: buffer
[4] = Antioxidant activity assessed as against AAPH-induced oxidative damage of pBR322 plasmid DNA assessed as single strand breakage at 10 uM by gel electrophoresis; assay type: functional
Procedure, shortened: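 Supercoiled pBR322 plasmid DNA (100 ng) incubated with AAPH and/or test compound in PBS, pH 7.4, at 37 °C for 60 min. Strand breakage was assessed by agarose gel electrophoresis as conversion of the supercoiled form to open-circular (single-strand break) and linear (double-strand break) DNA.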

[5] = Stability in PBS at pH 7.4 by UV-visible spectroscopy; assay type: physicochemical; settings: buffer

Structure (SMILES) | IC50 (HepG2) [µM] | Stability [3] | Stability [5] | Activity [1] [M⁻¹ s⁻¹] | Activity [2] [M⁻¹ s⁻¹] | Activity [4]
COc1ccc(/N=C/c2ccc(O)cc2)cc1 | > 300 | – | – | 1.1 | 2.48 | –
Oc1ccc(/N=C/c2ccc(O)c(O)c2)cc1 | 5.6 | Stable | Unstable | 1080 | 14800 | Active
Oc1ccccc1/C=N/c1ccccc1 [2-((PHENYLIMINO)METHYL)PHENOL] | > 300 | – | – | 0.01 | 0.04 | –
Oc1ccc(/N=C/c2ccccc2)cc1 [4-(BENZYLIDENEAMINO)PHENOL] | 108 | – | – | 31.9 | 120 | –

Further lines, with some results ahead:

IC50 (HepG2) [µM] | Stability [3] | Stability [5] | Structure (SMILES) | Activity [1] [M⁻¹ s⁻¹] | Activity [2] [M⁻¹ s⁻¹] | Activity [4]
4.1 | – | – | COc1cc([C@@H]2c3cc4c(cc3[C@@H](O[C@@H]3O[C@@H]5CO[C@@H](C)O[C@H]5[C@H](O)[C@H]3O)[C@H]3COC(=O)[C@H]23)OCO4)cc(OC)c1O [ETOPOSIDE] | – | – | –
79.6 | – | – | Oc1ccc(/C=C/c2cc(O)cc(O)c2)cc1 [RESVERATROL] | 13.4 | 42 | Active
